Data set [1] in a line: Cytotoxicity in HepG2.2.15 cells. The data set is classed as cell-based. Conditions: human. In short, it runs like this:
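Cells plated at 2 × 10^3 per well, exposed continuously to test compound for 14 days; viable cells counted by CCK-8 relative to no-compound controls to give CC50.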

Another data set concerns HBV. The experiment in a line: Anti-HBV assay in HBV-producing HepG2 2.2.15 cells. The data set is classed as cell-based, hepatitis B virus. The settings on record: for EC50: Hepatitis B virus, HepG2 2.2.15, 336 h, read-out: EC50 (nM) against HBV. In short, it runs like this:
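[…] cells seeded at 4 × 10^3 per well with a range of test-compound concentrations; medium and compound renewed on days 3 and 7. On day 14, total cellular DNA was extracted and HBV genomes quantified by real-time PCR (95 °C 10 min; 50 cycles of 95 °C 10 s, 60 °C 1 min). Copies were derived from CT against 10-fold HBV plasmid dilutions, compared with no-compound controls, and EC50 was obtained by linear forecast.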

The structures appear in SMILES notation.

Consider `N#C[C@]1(CO)O[C@@H](n2cnc3c(=O)[nH]c(N)nc32)C[C@@H]1O` [Compound 2, 4′-cyano-deoxyguanosine, reference compound], for which, in data set [1], the CC50 at 14 days was determined as 3 ± 0.2 µM. For the same compound, the EC50 in the data set on HBV is 0.3 ± 0.1 nM.
The like results for `C=C1[C@H](CO)[C@@H](O)C[C@@H]1n1cnc2c(=O)[nH]c(N)nc21` [Compound 1, entecavir, reference compound] were, in that order, 63 µM and 2.3 ± 0.6 nM.
Turning to `N#C[C@]1(CO)/C(=C\F)[C@@H](n2cnc3c(=O)[nH]c(N)nc32)C[C@@H]1O` [Compound (E)-6, (1S,3S,5S,E)-3-(2-Amino-6-oxo-1,6-dihydro-9H-purin-9-yl)-2-(fluoromethylene)-5-hydroxy-1-(hydroxymethyl)cyclopentane-1-carbonitrile], the CC50 at 14 days in data set [1] worked out at 93 µM. Also, the EC50 in the data set with HBV was found to be 1.2 ± 0.7 nM.
On to `N#C[C@]1(CO)/C(=C/F)[C@@H](n2cnc3c(=O)[nH]c(N)nc32)C[C@@H]1O` [(Z)-6, (1S,3S,5S,Z)-3-(2-Amino-6-oxo-1,6-dihydro-9H-purin-9-yl)-2-(fluoromethylene)-5-hydroxy-1-(hydroxymethyl)cyclopentane-1-carbonitrile], for which, in data set [1], the CC50 at 14 days is > 100 µM. In the data set on HBV (HepG2 2.2.15 cells, relative to (E)-6), the “times lower anti-HBV activity compared to compound (E)-6” value is recorded as ~500 times. Also, in the data set with HBV, the EC50 was 585 ± 358 nM.

By CC50 is commonly meant the concentration at which the toxic effect on the cells reaches its halfway point. Broadly, the EC50 is the concentration giving half of the maximal effect.

The values are drawn from article PMC10230191 (RSC Advances, 2023).
